Broadly, the Ki is the dissociation constant of the complex between target and ligand, obtained from inhibition or displacement. Read a low Ki as a stronger hold on the target.

The text below walks through data of ChEMBL document CHEMBL1129436, “Novel peptidyl alpha-keto amide inhibitors of calpains and other cysteine proteases” (J Med Chem, 1996).

The target in experiment [1] is Cathepsin B (Bos taurus, UniProt P07688). The experiment is described as follows: Inhibition of bovine cathepsin B. Summed up: (§1)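 Bovine or human cathepsin B, assayed in 20 mM sodium acetate, pH 5.2, with 0.5 mM dithiothreitol and 2% DMSO. The two enzyme sources were used interchangeably. Ki was taken from Dixon plots, with triplicate assays plotted as 1/v versus inhibitor concentration.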

Experiment [2] deals with T1, Calpain-1 catalytic subunit (Homo sapiens, UniProt P07384).
T1 sequence (P07384 whole entry): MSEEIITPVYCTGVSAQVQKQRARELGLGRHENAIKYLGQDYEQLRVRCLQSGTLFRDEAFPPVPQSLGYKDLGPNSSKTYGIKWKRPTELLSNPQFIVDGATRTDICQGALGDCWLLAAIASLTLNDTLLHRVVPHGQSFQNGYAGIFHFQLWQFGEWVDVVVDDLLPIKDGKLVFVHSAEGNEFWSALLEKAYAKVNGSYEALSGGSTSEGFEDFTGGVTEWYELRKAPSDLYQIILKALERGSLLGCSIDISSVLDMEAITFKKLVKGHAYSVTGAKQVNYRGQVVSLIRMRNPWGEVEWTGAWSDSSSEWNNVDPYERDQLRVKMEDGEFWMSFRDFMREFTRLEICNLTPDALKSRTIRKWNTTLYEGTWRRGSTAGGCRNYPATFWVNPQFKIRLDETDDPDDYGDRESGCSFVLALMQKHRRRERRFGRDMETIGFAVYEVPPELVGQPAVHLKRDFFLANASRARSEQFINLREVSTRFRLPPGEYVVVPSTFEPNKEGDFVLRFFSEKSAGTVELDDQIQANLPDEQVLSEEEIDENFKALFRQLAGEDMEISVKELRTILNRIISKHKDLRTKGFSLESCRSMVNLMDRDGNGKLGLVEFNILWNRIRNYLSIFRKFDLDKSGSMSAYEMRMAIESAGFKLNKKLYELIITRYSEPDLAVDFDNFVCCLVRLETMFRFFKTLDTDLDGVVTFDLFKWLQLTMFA
The experiment is described as follows: Inhibition of the cysteine protease human Calpain 1. Summed up:
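Calpain assay in 25 mM Tris, pH 8.0, with 10 mM CaCl₂ and 5% DMSO. […] hydrolysis was read as initial velocity (t = 30-60 s) after a 30 s delay, at room temperature. Five or more inhibitor concentrations (not above 2 × K_obs) were used at two fixed substrate levels. Ki came from Dixon plots (1/v vs I) averaged over triplicates.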

The target in experiment [3] is Cathepsin B (Homo sapiens, UniProt P07858). The experiment is described as follows: Inhibition of human cathepsin B. The procedure, abridged:
as §1

In turn, `CCC(NC(=O)C(CC(C)C)NC(=O)OCc1ccccc1)C(=O)C(=O)NCC(OC)OC` (stereo not given) displayed an inhibition constant Ki on Cathepsin B [1] of 190 nM.
For `CC(C)CC(NC(=O)OCc1ccccc1)C(=O)NC(Cc1ccccc1)C(=O)C(=O)NCC(O)c1cccc(Oc2ccc(Cl)c(Cl)c2)c1` (stereo not given), the results for the inhibition constant Ki (in experiment [2]; at Cathepsin B [1]) were 590 nM and 640 nM, respectively.
As to `CC(C)CC(NC(=O)C(c1ccccc1)c1ccccc1)C(=O)NC(Cc1ccccc1)C(=O)C(=O)NCCCN1CCOCC1` (stereo not given), the values for the inhibitory constant (Ki) (in experiment [2]; at Cathepsin B [3]) were 760 nM and 3800 nM, respectively.
Take `CCC(NC(=O)C(CC(C)C)NC(=O)OCc1ccccc1)C(=O)C(=O)NCC(O)c1ccc(OC)cc1` (stereo not given): the Ki in experiment [2] stood at 240 nM; on Cathepsin B [1] it was 120 nM.
As to `CC(C)CC(NC(=O)OCc1ccccc1)C(=O)NC(Cc1ccccc1)C(=O)C(=O)NCc1ccc2ccccc2n1` (stereo not given), the values for the Ki (in experiment [2]; on Cathepsin B [3]) were 110 nM and 340 nM, respectively.
Regarding `CCNC(=O)C(=O)C(CC)NC(=O)C(CC(C)C)NC(=O)c1ccco1` (stereo not given), the Ki in experiment [2] came to 850 nM; at Cathepsin B [1], 1200 nM.
In the case of `CCC(NC(=O)C(CC(C)C)NC(=O)OCc1ccccc1)C(=O)C(=O)NCC(O)c1cccc(Oc2cccc(C(F)(F)F)c2)c1` (stereo not given), the Ki in experiment [2] is 70 nM; at Cathepsin B [1], 300 nM.
For `CNC(=O)C(=O)C(Cc1ccccc1)NC(=O)C(CC(C)C)NC(=O)OCc1ccccc1` (stereo not given), in that order: 350 nM and 570 nM.
Consider `CCNC(=O)C(=O)C(CC)NC(=O)C(CC(C)C)NC(=O)Cc1cccc2ccccc12` (stereo not given), for which the results for the inhibitory constant (Ki) (in experiment [2]; on Cathepsin B [3]) were 300 nM and 350 nM, respectively.
`CCC(NC(=O)C(CC(C)C)NC(=O)OCc1ccccc1)C(=O)C(=O)NCCCN1CCCc2ccccc21` (stereo not given): the Ki in experiment [2] turned out to be 370 nM; at Cathepsin B [1] it was 94 nM.
On to `CCNC(=O)C(=O)C(CC)NC(=O)C(CC(C)C)NC(=O)c1cccnc1` (stereo not given), for which the Ki in experiment [2] amounted to 1300 nM; at Cathepsin B [1], 880 nM.
For the compound `CCCC(NC(=O)C(CC(C)C)NC(=O)OCc1ccccc1)C(=O)C(=O)NCC(O)c1ccccc1` (stereo not given), the results for the Ki (in experiment [2]; on Cathepsin B [1]) were 7800 nM and 3400 nM, respectively.
For `CCC(NC(=O)C(CC(C)C)NC(=O)OCc1ccccc1)C(=O)C(=O)NC` (stereo not given), the Ki came to 280 nM in experiment [2] and 330 nM at Cathepsin B [1].
For `CCC(NC(=O)C(CC(C)C)NC(=O)OCc1ccccc1)C(=O)C(=O)NCC(O)c1cccc(Oc2ccc(Cl)c(Cl)c2)c1` (stereo not given), in that order: 270 nM and 100 nM.
For `CCC(NC(=O)C(CC(C)C)NC(=O)OCc1ccccc1)C(=O)C(=O)NCC(O)c1ccc(OCc2ccccc2)c(OCc2ccccc2)c1` (stereo not given), in that order: 230 nM and 320 nM.
In the same order, the values of `CCC(NC(=O)C(CC(C)C)NC(=O)OCc1ccccc1)C(=O)C(=O)NCC(O)c1ccc(Oc2ccccc2)cc1` (stereo not given) are 100 nM and 210 nM.
Take `CC(C)CC(NC(=O)OCc1ccccc1)C(=O)NC(Cc1ccccc1)C(=O)C(=O)NCC(O)c1ccc(Oc2ccccc2)cc1` (stereo not given): the Ki in experiment [2] is 200 nM; at Cathepsin B [1], 2100 nM.
For the compound `CC(C)CC(NC(=O)OCc1ccccc1)C(=O)NC(Cc1ccccc1)C(=O)C(=O)NCCCN1CCc2ccccc2C1` (stereo not given), the inhibitory constant (Ki) in experiment [2] was found to be 220 nM; on Cathepsin B [3], 4500 nM.
As to `CCNC(=O)C(=O)C(CC)NC(=O)C(CC(C)C)NC(=O)N1CCOCC1` (stereo not given), the Ki in experiment [2] came to 7900 nM; on Cathepsin B [1], 4300 nM.
As for `CCOC(CNC(=O)C(=O)C(CC)NC(=O)C(CC(C)C)NC(=O)OCc1ccccc1)OCC` (stereo not given), affinity on Cathepsin B [1] was put at a Ki of 110 nM.
In the case of `CCC(NC(=O)C(CC(C)C)NC(=O)OCc1ccccc1)C(=O)C(=O)NCc1nc2c(c(=O)n(C)c(=O)n2C)n1C` (stereo not given), the inhibitory constant (Ki) was determined as 32000 nM in experiment [2] and 1700 nM on Cathepsin B [1].
In the same order, the values of `CCC(NC(=O)C(CC(C)C)NC(=O)OCc1ccccc1)C(=O)C(=O)NCC(O)c1cc(OC)c(OC)c(OC)c1` (stereo not given) are 380 nM and 220 nM.
`CC(C)CC(NC(=O)C(c1ccccc1)c1ccccc1)C(=O)NC(Cc1ccccc1)C(=O)C(=O)NCC(O)c1ccccc1` (stereo not given): the inhibition constant (Ki) was 10000 nM in experiment [2] and 240 nM at Cathepsin B [1].
For the compound `CCC(NC(=O)C(CC(C)C)NC(=O)OCc1ccccc1)C(=O)C(=O)NCCc1ccccc1OC` (stereo not given), the inhibition constant Ki worked out at 130 nM in experiment [2] and 630 nM on Cathepsin B [3].
As to `CC(C)CC(NC(=O)OCc1ccccc1)C(=O)NC(Cc1ccccc1)C(=O)C(=O)NCc1ccccn1` (stereo not given), the inhibition constant Ki in experiment [2] was determined as 650 nM; on Cathepsin B [3] it was 800 nM.
On to `CCC(NC(=O)C(CC(C)C)NC(=O)OCc1ccccc1)C(=O)C(=O)NCCCN1CCc2ccccc2C1` (stereo not given), for which the inhibition constant (Ki) worked out at 310 nM in experiment [2] and 8000 nM at Cathepsin B [3].
Consider `CCC(NC(=O)C(CC(C)C)NC(=O)OCc1ccccc1)C(=O)C(=O)NCC(O)c1c(F)c(F)c(F)c(F)c1F` (stereo not given), for which the Ki worked out at 50 nM in experiment [2] and 150 nM at Cathepsin B [1].
As to `CCC(NC(=O)C(CC(C)C)NC(=O)OCc1ccccc1)C(=O)C(=O)NCC(O)c1cccc2ccccc12` (stereo not given), the inhibition constant (Ki) in experiment [2] stood at 120 nM; on Cathepsin B [1], 63 nM.
Turning to `CCC(NC(=O)C(CC(C)C)NC(=O)OCc1ccccc1)C(=O)C(=O)NCC(O)c1cccc(C(F)(F)F)c1` (stereo not given), the values for the inhibitory constant (Ki) (in experiment [2]; on Cathepsin B [1]) were 350 nM and 110 nM, respectively.
For `CCNC(=O)C(=O)C(CC)NC(=O)C(CC(C)C)NC(=O)c1ccc2ccccc2n1` (stereo not given), on Cathepsin B [1], the inhibition constant (Ki) is 96 nM.
For `CC(C)CC(NC(=O)OCc1ccccc1)C(=O)NC(Cc1ccccc1)C(=O)C(=O)NCC(O)c1cccc(Oc2cccc(C(F)(F)F)c2)c1` (stereo not given), the inhibitory constant (Ki) came to 180 nM in experiment [2] and 120 nM on Cathepsin B [1].
In the same order, the values of `CC(C)CC(NC(=O)OCc1ccccc1)C(=O)NC(Cc1ccccc1)C(=O)C(=O)NCC(O)c1ccc(OCc2ccccc2)c(OCc2ccccc2)c1` (stereo not given) are 480 nM and 20000 nM.
Take `CCNC(=O)C(=O)C(CC)NC(=O)C(CC(C)C)NC(=O)CCc1ccccc1` (stereo not given): the inhibition constant Ki in experiment [2] is 1900 nM; at Cathepsin B [1], 220 nM.
For `CCC(NC(=O)C(CC(C)C)NC(=O)OCc1ccccc1)C(=O)C(=O)NCC(O)c1ccc2ccccc2c1` (stereo not given), the inhibitory constant (Ki) in experiment [2] was 350 nM; at Cathepsin B [1], 63 nM.
In the same order, the values of `CCNC(=O)C(=O)C(CC)NC(=O)C(CC(C)C)NC(=O)C(c1ccccc1)c1ccccc1` (stereo not given) are 5000 nM and 550 nM.
For `CCC(NC(=O)C(CC(C)C)NC(=O)OCc1ccccc1)C(=O)C(=O)NCC(O)c1ccc(OCc2ccccc2)cc1` (stereo not given), in that order: 80 nM and 110 nM.
For `CC(C)CC(NC(=O)OCc1ccccc1)C(=O)NC(Cc1ccccc1)C(=O)C(=O)NCCNC(=O)CCCC[C@@H]1SC[C@@H]2NC(=O)N[C@@H]21` (stereo not given in full), in that order: 220 nM and 230 nM.
As for `CC(C)CC(NC(=O)OCc1ccccc1)C(=O)NC(Cc1ccccc1)C(=O)C(=O)NCC(O)c1cccc(C(F)(F)F)c1` (stereo not given), the inhibition constant (Ki) in experiment [2] was 460 nM; on Cathepsin B [1], 140 nM.
On to `CCC(NC(=O)C(CC(C)C)NC(=O)OCc1ccccc1)C(=O)C(=O)NCCNC(=O)CCCC[C@@H]1SC[C@@H]2NC(=O)N[C@@H]21` (stereo not given in full), for which the Ki in experiment [2] came out at 650 nM; at Cathepsin B [1] it was 660 nM.
Turning to `CC(C)CC(NC(=O)OCc1ccccc1)C(=O)NC(Cc1ccccc1)C(=O)C(=O)NCCCN1CCCc2ccccc21` (stereo not given), the Ki in experiment [2] turned out to be 380 nM; at Cathepsin B [1], 140 nM.
In the same order, the values of `CC(C)CC(NC(=O)OCc1ccccc1)C(=O)NC(Cc1ccccc1)C(=O)C(=O)NCC(O)c1cccc(Oc2ccccc2)c1` (stereo not given) are 600 nM and 640 nM.
On to `CCC(NC(=O)C(CC(C)C)NC(=O)OCc1ccccc1)C(=O)C(=O)NCC(O)c1ccc(N(C)C)cc1` (stereo not given), for which the inhibition constant (Ki) is 330 nM in experiment [2] and 72 nM at Cathepsin B [1].
In the same order, the values of `CCNC(=O)C(=O)C(CC)NC(=O)C(CC(C)C)NC(=O)c1nccc2ccccc12` (stereo not given) are 350 nM and 220 nM.
In the case of `CC(C)CC(NC(=O)OCc1ccccc1)C(=O)NC(Cc1ccccc1)C(=O)C(=O)NCC(O)c1c(F)c(F)c(F)c(F)c1F` (stereo not given), the results for the inhibitory constant (Ki) (in experiment [2]; on Cathepsin B [1]) were 700 nM and 210 nM, respectively.
For the compound `CCC(NC(=O)C(CC(C)C)NC(=O)OCc1ccccc1)C(=O)C(=O)NCCc1cccn1C` (stereo not given), on Cathepsin B [3], the Ki is 1200 nM.
Consider `CCNC(=O)C(=O)C(CC)NC(=O)C(CC(C)C)NC(=O)c1cnccn1` (stereo not given), for which the inhibition constant (Ki) in experiment [2] is 1400 nM; at Cathepsin B [1], 350 nM.
In the same order, the values of `CC(C)CC(NC(=O)OCc1ccccc1)C(=O)NC(Cc1ccccc1)C(=O)C(=O)NCC(O)c1ccc(N(C)C)cc1` (stereo not given) are 620 nM and 310 nM.
As to `CCC(NC(=O)C(CC(C)C)NC(=O)OCc1ccccc1)C(=O)C(=O)NCC(O)c1cccc(Oc2ccccc2)c1` (stereo not given), the inhibition constant Ki in experiment [2] is 900 nM; at Cathepsin B [1] it was 120 nM.
Regarding `CCC(NC(=O)C(CC(C)C)NC(=O)OCc1ccccc1)C(=O)C(=O)NCc1ccc2ccccc2n1` (stereo not given), the inhibition constant (Ki) in experiment [2] stood at 130 nM; at Cathepsin B [1], 450 nM.
With `CC(C)CC(NC(=O)OCc1ccccc1)C(=O)NC(Cc1ccccc1)C(=O)C(=O)NCC(O)c1ccc(OCc2ccccc2)cc1` (stereo not given), at Cathepsin B [1], the affinity corresponds to a Ki of 380 nM.
